Key:
Mus musculus = assay: Analgesic activity in albino mouse assessed as reduction in acetic acid-induced writhing response at 100 mg/kg, po administered 1 hr prior to acetic acid challenge relative to control; type: functional; parameters: scale not given: the % may be the effect or the level left
Outline: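 Six mice per group got compound po at 100 mg/kg, 1 h before ip 0.6% acetic acid (10 mL/kg). Total writhes were counted over an observation window starting 5 min after the acetic acid injection. Aspirin at 100 mg/kg po was the positive control.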

Rattus norvegicus = assay: Antiinflammatory activity in albino rat assessed as inhibition of carrageenan-induced paw edema at 100 mg/kg, po administered 1 hr prior to carrageenen challenge measured after 3 hrs relative to control; type: functional
Outline: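 Four rats per group got 100 mg/kg po, 1 h before subplantar injection of 1% Type IV lambda carrageenan suspension into the right hind paw. Vehicle controls got 0.5% sodium carboxymethyl cellulose (10 mL/kg) and the positive control got ibuprofen 100 mg/kg. Paw volume was read by plethysmograph water displacement immediately and at 3 h. Edema was compared statistically with vehicle controls as percent inhibition.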

SMILES | Activity (Mus musculus) | inhibition in vivo at 100 mg/kg (Rattus norvegicus)
CC(=O)Oc1ccccc1C(=O)O [ASPIRIN] | 57.3% | –
CC(C)Cc1ccc(C(C)C(=O)O)cc1 (configuration not stated) [IBUPROFEN] | – | 70.7%
